Series [1] is described as follows: Solubility at pH 7.4 buffer. It is filed as physicochemical. The gist of the method: (§1)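 Excess solid was shaken 24 h at 25 °C in water or in 0.05 M phosphate buffer pH 7.4, then filtered (0.22 µm) with the first portion discarded. The filtrate was diluted with 0.1 N HCl or NaOH and measured spectrophotometrically at the compound's absorbance maximum.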
Series [2] in a line: Solubility in water was determined at 25 degrees Centigrade. The series is classed as physicochemical. The gist of the method:
as §1

The subject of another series is Bacillus cereus. Briefly: In vitro antibacterial activity measured as minimum inhibitory concentration was evaluated on Bacillus cereus ATCC 11778 (Bc). It is filed as functional. As to conditions: Bacillus cereus, ATCC 11778; read-out: MIC. The gist of the method: (§2)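 Serial 2-fold agar dilution in Mueller Hinton medium, run side by side with reference quinolones. Inoculum 10^5 cfu/mL; compound range 0.007–16 µg/mL.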

The subject of a further series is Bacillus subtilis. Briefly: In vitro antibacterial activity measured as minimum inhibitory concentration was evaluated on Bacillus subtilis ATCC 6633(Bs). It is filed as functional. As to conditions: Bacillus subtilis, ATCC 6633; read-out: MIC. The gist of the method:
as §2

For the next series, the system named is Enterobacter cloacae. Briefly: In vitro antibacterial activity measured as minimum inhibitory concentration, was evaluated on Enterobacter cloacae ATCC 23355 (Ecl). The conditions noted are these: Enterobacter cloacae, ATCC 23355; read-out: MIC. It is filed as functional.
The next series has as its system Klebsiella pneumoniae. Briefly: In vitro antibacterial activity measured as minimum inhibitory concentration was evaluated on klebsiella pneumoniae ATCC 10031 (Kp). The series is classed as functional. The conditions noted are these: Klebsiella pneumoniae, ATCC 10031; read-out: MIC. The gist of the method:
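Serial 2-fold agar dilution in Mueller Hinton medium, run side by side with reference quinolones.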

The next series relates to Proteus vulgaris. Briefly: In vitro antibacterial activity measured as minimum inhibitory concentration was evaluated on proteus vulgaris ATCC 8427 (Pv). The conditions noted are these: Proteus vulgaris, ATCC 8427; read-out: MIC. The series is classed as functional. The gist of the method: as §2
Series [3] concerns Pseudomonas aeruginosa. Briefly: In vitro antibacterial activity measured as minimum inhibitory concentration was evaluated on Pseudomonas aeruginosa ATCC 10145 (Pa). The series is classed as functional. As to conditions: Pseudomonas aeruginosa, ATCC 10145; read-out: MIC. The gist of the method:
as §2

In series [4] the test system is Staphylococcus aureus. Nature of the series: In vitro antibacterial activity measured as minimum inhibitory concentration was evaluated on Staphylococcus aureus ATCC 25178 (Sa). The series is classed as functional. The conditions noted are these: Staphylococcus aureus, ATCC 25178; read-out: MIC. The gist of the method:
as §2

The subject of series [5] is Staphylococcus epidermidis. Nature of the series: In vitro antibacterial activity measured as minimum inhibitory concentration was evaluated on Staphylococcus epidermidis ATCC 155-1 (Se). The conditions noted are these: Staphylococcus epidermidis, ATCC 155-1; read-out: MIC. The series is classed as functional. The gist of the method: as §2
Another series relates to Enterococcus faecalis. Nature of the series: In vitro antibacterial activity measured as minimum inhibitory concentration was evaluated on Streptococcus faecalis ATCC 10541 (Sf). The series is classed as functional. As to conditions: Enterococcus faecalis, ATCC 10541; read-out: MIC. The gist of the method:
as §2

In series [6] the test system is Escherichia coli. Briefly: In vitro antibacterial activity measured as minimum inhibitory concentration, was evaluated on Escherichia coli ATCC 23559(Ec). The series is classed as functional. As to conditions: Escherichia coli, ATCC 23559; read-out: MIC. The gist of the method: as §2
A further series relates to Morganella morganii. Briefly: In vitro antibacterial activity measured as minimum inhibitory concentration was evaluated on morganella morganii ATCC 8019 (Mm). It is filed as functional. The conditions noted are these: Morganella morganii, ATCC 8019; read-out: MIC. The gist of the method: as §2
For series [7] the following is noted: mouse, in vivo, po, 50 mg/kg.
For series [8], the system named is Pseudomonas aeruginosa. Nature of the series: In vivo efficacy as ED50 against Pseudomonas aeruginosa HS-116 by oral administration in mice. As to conditions: Pseudomonas aeruginosa, po; read-out: ED50. The series is classed as functional. The gist of the method:
(§3)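 Mice, 4 groups of 10, infected intraperitoneally with slightly more than the LD100 of the organism. A single oral dose was given immediately after infection, with four doses (one per group) chosen from in vitro activity. Survival was scored after one week. ED50 (total dose, mg/kg, protecting 50%) was interpolated among group survival rates.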

Series [9] concerns Staphylococcus aureus. Nature of the series: In vivo efficacy as ED50 against Staphylococcus aureus HS-93 by oral administration in mice. As to conditions: Staphylococcus aureus, po; read-out: ED50. The series is classed as functional. The gist of the method: as §3
The test system of series [10] is Escherichia coli. Briefly: In vivo efficacy as ED50 against Escherichia coli HM-42 by oral administration in mice. It is filed as functional. The conditions noted are these: Escherichia coli, po; read-out: ED50. The gist of the method: as §3

In brackets after ≈: the same amount, converted by molar mass.

Turning to `C[C@H](N)C(=O)N[C@@H]1CN(c2nc3c(cc2F)c(=O)c(C(=O)O)cn3C2CC2)[C@H]1C`, the solubility in [1] and in series [2] was over 0.5 mg/mL in each case. The MIC in the series on Bacillus cereus was 1 mg/L (≈ 2.48 µM); in the series on Bacillus subtilis it was 0.12 mg/L (≈ 0.297 µM); with Enterobacter cloacae, 0.12 mg/L (≈ 0.297 µM); in the series on Klebsiella pneumoniae it was 0.06 mg/L (≈ 0.149 µM); in the series with Proteus vulgaris, 1 mg/L (≈ 2.48 µM); in the series with Pseudomonas aeruginosa [3], 8 mg/L (≈ 19.8 µM). The MIC turned out to be 0.5 mg/L (≈ 1.24 µM) with Staphylococcus aureus [4]; 0.5 mg/L (≈ 1.24 µM) in series [5]; 8 mg/L (≈ 19.8 µM) in the series with Enterococcus faecalis; 0.12 mg/L (≈ 0.297 µM) in the series with Escherichia coli [6]; 0.5 mg/L (≈ 1.24 µM) in the series on Morganella morganii. This compound also showed an AUC in series [7] of 28.8 µg·h/mL.
With `C[C@@H]1[C@@H](NC(=O)[C@@H](C)N)CN1c1nc2c(cc1F)c(=O)c(C(=O)O)cn2C1CC1`, the solubility in series [1] and in series [2] was over 0.5 mg/mL each time. In addition, the MIC in the series with Bacillus cereus stood at 1 mg/L (≈ 2.48 µM); in the series on Bacillus subtilis it was 0.5 mg/L (≈ 1.24 µM); in the series on Enterobacter cloacae it was 4 mg/L (≈ 9.92 µM); with Klebsiella pneumoniae, 8 mg/L (≈ 19.8 µM); in the series with Proteus vulgaris, 8 mg/L (≈ 19.8 µM); in the series on Pseudomonas aeruginosa [3], 16 mg/L (≈ 39.7 µM). Moreover, the MIC in the series with Staphylococcus aureus [4] was determined as 1 mg/L (≈ 2.48 µM); in series [5], 0.25 mg/L (≈ 0.62 µM); in the series with Enterococcus faecalis, 1 mg/L (≈ 2.48 µM); with Escherichia coli [6], 1 mg/L (≈ 2.48 µM); in the series on Morganella morganii it was 8 mg/L (≈ 19.8 µM). Besides, the AUC in [7] was found to be 0 µg·h/mL.
`C[C@H]1[C@H](N)CN1c1nc2c(cc1F)c(=O)c(C(=O)O)cn2C1CC1` (single isomer, unassigned): the results for the solubility in series [1] and in series [2] were 0.0165 mg/mL (≈ 49.6 µM) and 0.023 mg/mL (≈ 69.2 µM), respectively. The MIC amounted to 0.015 mg/L (≈ 0.0451 µM) in the series on Bacillus cereus; 0.015 mg/L (≈ 0.0451 µM) with Bacillus subtilis; 0.015 mg/L (≈ 0.0451 µM) with Enterobacter cloacae; 0.015 mg/L (≈ 0.0451 µM) with Klebsiella pneumoniae; 0.12 mg/L (≈ 0.361 µM) with Pseudomonas aeruginosa [3]; 0.06 mg/L (≈ 0.181 µM) in the series with Staphylococcus aureus [4]. For the same compound, the MIC amounted to 0.06 mg/L (≈ 0.181 µM) in series [5], 0.12 mg/L (≈ 0.361 µM) in the series with Enterococcus faecalis, 0.015 mg/L (≈ 0.0451 µM) in the series on Escherichia coli [6] and 0.015 mg/L (≈ 0.0451 µM) in the series on Morganella morganii. The ED50 in the series on Pseudomonas aeruginosa [8] was 34 mg/kg; with Staphylococcus aureus [9], 4.6 mg/kg; with Escherichia coli [10], 1 mg/kg. This compound also came in with an AUC in series [7] of 19.2 µg·h/mL.
With `CC(C)C[C@H](N)C(=O)N[C@@H]1CN(c2nc3c(cc2F)c(=O)c(C(=O)O)cn3C2CC2)[C@H]1C`, the solubility in [1] and in series [2] was over 0.5 mg/mL throughout. Further, the MIC in the series on Bacillus cereus came out at 0.12 mg/L (≈ 0.269 µM); in the series on Bacillus subtilis, 0.12 mg/L (≈ 0.269 µM); in the series with Enterobacter cloacae, 0.12 mg/L (≈ 0.269 µM); in the series with Klebsiella pneumoniae it was 0.06 mg/L (≈ 0.135 µM); with Proteus vulgaris, 0.25 mg/L (≈ 0.561 µM); in the series on Pseudomonas aeruginosa [3], 8 mg/L (≈ 18 µM). The MIC turned out to be 0.25 mg/L (≈ 0.561 µM) with Staphylococcus aureus [4]; 0.25 mg/L (≈ 0.561 µM) in series [5]; 2 mg/L (≈ 4.49 µM) in the series on Enterococcus faecalis; 0.06 mg/L (≈ 0.135 µM) in the series on Escherichia coli [6]; 0.25 mg/L (≈ 0.561 µM) in the series on Morganella morganii. Moreover, the ED50 with Pseudomonas aeruginosa [8] was determined as 63 mg/kg; in the series on Staphylococcus aureus [9], 9.4 mg/kg; in the series on Escherichia coli [10], 2 mg/kg. In addition, the AUC in series [7] was determined as 24.9 µg·h/mL.
Turning to `C[C@@H]1[C@@H](N)CN1c1c(F)cc2c(=O)c(C(=O)O)cn(-c3ccc(F)cc3)c2c1F`, the MIC in the series with Bacillus cereus came out at 0.12 mg/L (≈ 0.298 µM); in the series on Bacillus subtilis it was 0.06 mg/L (≈ 0.149 µM); in the series with Enterobacter cloacae it was 0.015 mg/L (≈ 0.0372 µM); in the series with Klebsiella pneumoniae, 0.015 mg/L (≈ 0.0372 µM); in the series with Proteus vulgaris, 0.25 mg/L (≈ 0.62 µM); in the series with Pseudomonas aeruginosa [3], 0.5 mg/L (≈ 1.24 µM). Further, the MIC is 0.12 mg/L (≈ 0.298 µM) with Staphylococcus aureus [4]; 0.25 mg/L (≈ 0.62 µM) in series [5]; 1 mg/L (≈ 2.48 µM) in the series with Enterococcus faecalis; 0.06 mg/L (≈ 0.149 µM) in the series on Escherichia coli [6]; 0.12 mg/L (≈ 0.298 µM) in the series on Morganella morganii. The ED50 is 53 mg/kg in the series on Pseudomonas aeruginosa [8], 4.8 mg/kg with Staphylococcus aureus [9] and 2.1 mg/kg in the series with Escherichia coli [10]. For the same compound, the AUC in series [7] worked out at 40.9 µg·h/mL.

One may read the solubility as how much of the substance goes into solution per volume. A low value points to little dissolved substance. For orientation: MIC means the smallest concentration in the dilution series that meets the test's criterion for growth inhibition. A word on the AUC: it is the area under the concentration-time curve, a measure of exposure. What is called ED50 is the midpoint of the dose-response relation.

The values above are taken from ChEMBL document CHEMBL1128288, “7-Azetidinylquinolones as antibacterial agents. 3. Synthesis, properties and structure-activity relationships of the stereoisomers containing a 7-(3-amino-2-methyl-1-azetidinyl) moiety” (J Med Chem, 1995).
